Experimental data from PubChem BioAssay.
Results filed as inconclusive are left out.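 The calls were made as follows, unless noted: active = viability increase at or above a cutoff of the median across tested compounds plus 3 SD (cut at about 8.5% in these data, passing the limit was not always enough); inconclusive = some gains above the cutoff, reason not given; inactive = the rest.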

Columns and labels:
[1] = OD615 S. cerevisiae growth inhibition, permissive medium, pilot counter-assay, permissive growth control for S. cerevisiae lifespan shortening project (AID 705;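 active = growth inhibition above 25% in both replicates, a cutoff set 3 SD above the mean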); details: OD615, 24 h, at 10 µM, stronger effect = higher value
How it was run: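 System – S. cerevisiae with engineered DeaD lifespan system · Buffer or medium – SC raffinose/galactose permissive medium · Schedule – cells pre-grown 4 h, then 24 h compound exposure, 30 °C humidified · Technique – culture turbidity as optical density at 615 nm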

[2] = Restrictive medium S. cerevisiae growth inhibition, OD615, pilot screen of yeast lifespan reduction project, restrictive growth control (AID 706;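 active = growth inhibition above a set limit, 3 SD over mean compound inhibition, in both replicates, cut at about 43% in these data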;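 also: modified DeaD lifespan yeast strain shifted to restrictive glucose medium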); details: OD615, 48 h, at 10 µM, stronger effect = higher value
How it was run: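 Material: engineered S. cerevisiae DeaD strain / Medium: glucose-based CSMM-D restrictive medium / Compound: single dose of 10 µM compound final, 0.25% DMSO / Timing: 4 h pre-incubation, 48 h exposure at 30 °C / Technique: OD615 absorbance reading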

[3] = viability gain of MRP-1-high H69AR cells under doxorubicin, pilot screen, MRP-1 activator project, CellTiter-Glo, duplicate (AID 807); details: H69AR viability with doxorubicin, CellTiter-Glo luminescence; at 10 µM; stronger effect = higher value;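 also: compound pretreatment 18-22 h then 72 h combined with doxorubicin; 0% = doxorubicin alone and 100% = vehicle without doxorubicin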
[4] = growth suppression of beta-catenin knockout HCT116, pilot screen, human colon tumor cells (AID 823;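 active = cell viability at or below a set limit in both duplicate runs, the limit being the all-compound median minus 4 SD, cut at about 23% in these data, passing the limit was not always enough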;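 also: 0% = wells killed by 20 µM Hyamine and 100% = untreated DMSO cell wells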); details: CellTiter-Glo, 60 h, at 10 µM, stronger effect = lower value
[5] = growth suppression of PTEN-deleted HCT116, pilot screen, cell-based, HCT116 clonal line, CellTiter-Glo (AID 824;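 active = viability at or below 27.92% in each of two runs, the all-compound median minus 4 SD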;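 also: 0% = 20 µM Hyamine control and 100% = vehicle cell control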); details: 60 h, at 10 µM, stronger effect = lower value
[6] = inhibitors of the yeast RAM network, pilot screen, dse1pr::URA3 reporter, 5-FOA selection (AID 869;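 active = inhibition over a set limit, the all-compound mean plus 3 SD, in both replicate runs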;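 also: 0% = DMSO wells with no growth and 100% = 10 µM 1-NA-PP1 with full growth; RAM network block rescues cells from 5-FOA so hits raise OD615 growth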); details: S. cerevisiae dse1pr::URA3 5-FOA growth, OD615, 2 d; at 10 µM; stronger effect = higher value; strain carries analog-sensitive mutant Cbk1 kinase
[7] = RAM signaling pathway blockade in yeast – S. cerevisiae, Pdr1DBD-CYC8 efflux-inhibited sensitized strain, primary screen (AID 1298;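 active = RAM network inhibition above 8.4% in each of two replicates, 3 SD over the compound average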;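 also: 0% = DMSO untreated cells without growth and 100% = 10 µM 1-NA-PP1 full growth; higher means more yeast growth rescued from 5-FOA killing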); details: S. cerevisiae cbk1-as DSE1-URA3 strain, 5-FOA growth OD615, 2 d; at 50 µM; stronger effect = higher value

COc1ccccc1NC(=O)c1ccc(N)cc1
inactive: growth inhibition [1] -2% | growth inhibition [2] -2.66% | viability increase [3] 0.45% | viability [4] 105% | viability [5] 103% | inhibition [6] 2.87% | RAM network inhibition [7] 2.74%

O=C1C2CCCN2C(c2ccc(F)c(F)c2)N1c1cccc(Cl)c1 (stereo unspecified)
inactive: growth inhibition [1] 3.17% | growth inhibition [2] -1.67% | viability increase [3] -0.86% | viability [4] 101% | viability [5] 100% | inhibition [6] 0.745% | RAM network inhibition [7] 5.42%

COc1ccccc1C(=O)Nc1nnc(-c2ccc(F)cc2)o1
inactive: growth inhibition [1] -8.41% | growth inhibition [2] -13.1% | viability increase [3] 0.01% | viability [4] 101% | viability [5] 101% | inhibition [6] 0.59% | RAM network inhibition [7] 2.59%

COc1cc(NC(=O)c2onc(C)c2Cl)c(OC)cc1Cl
inactive: growth inhibition [1] -3% | growth inhibition [2] -6.72% | viability increase [3] -5.82% | viability [4] 91.7% | viability [5] 94.5% | inhibition [6] 1.35% | RAM network inhibition [7] 3.23%

Cc1ccc(OCCCN(C)C)c(Br)c1
inactive: growth inhibition [1] -0.99% | growth inhibition [2] -6.73% | viability increase [3] -1.22% | viability [4] 89.1% | viability [5] 87.7% | inhibition [6] 1.03% | RAM network inhibition [7] 2.05%

CC(=O)NC(CCS(C)(=O)=O)C(=O)Nc1ccc2c(c1)OCO2 (stereo unspecified)
inactive: growth inhibition [1] -0.69% | growth inhibition [2] -1.89% | viability increase [3] -0.58% | viability [4] 109% | viability [5] 95.5% | inhibition [6] 0.175% | RAM network inhibition [7] 2.15%

Cn1cc(S(=O)(=O)CC(=O)Nc2ccc3c(c2)OCO3)c2ccccc21
inactive: growth inhibition [1] -1.92% | growth inhibition [2] 4.48% | viability increase [3] -2.54% | viability [4] 95.9% | viability [5] 92.1% | inhibition [6] 0.5% | RAM network inhibition [7] 5.14%

O=C(Nc1cccc(OC(F)(F)F)c1)c1ccc(Br)o1
inactive: growth inhibition [1] -1.13% | growth inhibition [2] 9.08% | viability increase [3] 1.31% | viability [4] 81.6% | viability [5] 75.1% | inhibition [6] 2.96% | RAM network inhibition [7] 0.92%

O=C(NCc1ccco1)c1ccc(S(=O)(=O)c2cccc(S(=O)(=O)N3CCOCC3)c2)cc1
inactive: growth inhibition [1] 19% | growth inhibition [2] 2.85% | viability increase [3] -4.28% | viability [4] 92.4% | viability [5] 87.1% | inhibition [6] 1.19% | RAM network inhibition [7] 3.8%

O=C1C2ON(c3ccccc3)C(c3ccncc3)C2C(=O)N1c1ccc(N2CCOCC2)cc1 (stereo unspecified)
inactive: growth inhibition [1] -13.7% | growth inhibition [2] 0.35% | viability increase [3] -0.72% | viability [4] 104% | viability [5] 103% | inhibition [6] 2.51% | RAM network inhibition [7] 0.47%

CCOC(=O)NC(Nc1nnc(SCC)s1)(C(F)(F)F)C(F)(F)F
inactive: growth inhibition [1] -3.14% | growth inhibition [2] 2.81% | viability increase [3] -2.85% | viability [4] 89.8% | viability [5] 91% | inhibition [6] 1.5% | RAM network inhibition [7] 3.2%

COC(=O)C1=C(C)N(C)C(=O)NC1c1ccc(O)c(OC)c1 (stereo unspecified)
inactive: growth inhibition [1] 0.58% | growth inhibition [2] -7.74% | viability increase [3] -0.98% | viability [4] 105% | viability [5] 98.9% | inhibition [6] 0.425% | RAM network inhibition [7] 6.2%

O=C(CSc1nnc(Cc2cc(=O)[nH]c(=O)[nH]2)n1-c1ccc(F)cc1)NC1CCCC1
inactive: growth inhibition [1] -14.8% | growth inhibition [2] -7.13% | viability increase [3] -1.18% | viability [4] 105% | viability [5] 102% | inhibition [6] 0.96% | RAM network inhibition [7] 6.6%

Cc1ccc(N(CC(O)CN2CCCC2)S(=O)(=O)c2ccccc2)cc1 (stereo unspecified)
inactive: growth inhibition [1] -1.29% | growth inhibition [2] -3.1% | viability increase [3] -2.89% | viability [4] 94.2% | viability [5] 91.2% | inhibition [6] -0.105% | RAM network inhibition [7] 5.78%

Cc1noc(C)c1CSCC(=O)OCC(=O)NC1CCCCC1
inactive: growth inhibition [1] -9% | growth inhibition [2] 2.07% | viability increase [3] 0.39% | viability [4] 97.1% | viability [5] 99.3% | inhibition [6] 0.26% | RAM network inhibition [7] 2.57%

Cc1ccc(-c2noc(CN(C(=O)c3cccc(Br)c3)C(C)C)n2)cc1
inactive: growth inhibition [1] 0.485% | growth inhibition [2] -2.63% | viability increase [3] 1.98% | viability [4] 92.5% | viability [5] 85.3% | inhibition [6] 2.58% | RAM network inhibition [7] 10%

Cc1ccc(C(=O)NCCCCNC(=O)c2ccc(C)o2)o1
inactive: growth inhibition [1] -5.8% | growth inhibition [2] -4.64% | viability increase [3] -1.97% | viability [4] 106% | viability [5] 96.3% | inhibition [6] 3.56% | RAM network inhibition [7] 4.03%

COC(=O)c1cc(OC)c(OC)cc1-n1cnc2cc(OC)c(OC)cc2c1=O
inactive: growth inhibition [1] -8.81% | growth inhibition [2] -0.615% | viability increase [3] -0.58% | viability [4] 97.4% | viability [5] 105% | inhibition [6] 0.665% | RAM network inhibition [7] 0.92%
